This note sets out measurements from ChEMBL document CHEMBL4808225, “Discovery and Characterization of Selective and Ligand-Efficient DYRK Inhibitors” (J Med Chem, 2021).

pKd: −log10 of the molar value.

Data set [1] is described as follows: Metabolic stability in human liver microsomes. Type of data set: ADME, Microsome. As to conditions: read-out: Stabilty. For orientation: Liver microsomes are vesicles of endoplasmic reticulum, rich in cytochrome P450 enzymes.
Data set [2] can be described thus: Metabolic stability in rat liver microsomes. The settings on record: read-out: Stabilty. Type of data set: ADME, Microsome.
The target in data set [3] is Dual specificity tyrosine-phosphorylation-regulated kinase 1B (Homo sapiens) (UniProt Q9Y463). The data set is described as follows: Inhibition of wild-type human full length DYRK1B (M1 to S629 residues) expressed in bacterial expression system assessed as remaining activity at 1 uM by Kinomescan method relative to control. The method, boiled down: (§1)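 KINOMEscan competition binding panel run with inhibitor at 1 μM; read-out is remaining kinase activity (percent of control).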
Sequence of Dual specificity tyrosine-phosphorylation-regulated kinase 1B (Homo sapiens) (Q9Y463 whole entry, looked up, the tested form may be a part): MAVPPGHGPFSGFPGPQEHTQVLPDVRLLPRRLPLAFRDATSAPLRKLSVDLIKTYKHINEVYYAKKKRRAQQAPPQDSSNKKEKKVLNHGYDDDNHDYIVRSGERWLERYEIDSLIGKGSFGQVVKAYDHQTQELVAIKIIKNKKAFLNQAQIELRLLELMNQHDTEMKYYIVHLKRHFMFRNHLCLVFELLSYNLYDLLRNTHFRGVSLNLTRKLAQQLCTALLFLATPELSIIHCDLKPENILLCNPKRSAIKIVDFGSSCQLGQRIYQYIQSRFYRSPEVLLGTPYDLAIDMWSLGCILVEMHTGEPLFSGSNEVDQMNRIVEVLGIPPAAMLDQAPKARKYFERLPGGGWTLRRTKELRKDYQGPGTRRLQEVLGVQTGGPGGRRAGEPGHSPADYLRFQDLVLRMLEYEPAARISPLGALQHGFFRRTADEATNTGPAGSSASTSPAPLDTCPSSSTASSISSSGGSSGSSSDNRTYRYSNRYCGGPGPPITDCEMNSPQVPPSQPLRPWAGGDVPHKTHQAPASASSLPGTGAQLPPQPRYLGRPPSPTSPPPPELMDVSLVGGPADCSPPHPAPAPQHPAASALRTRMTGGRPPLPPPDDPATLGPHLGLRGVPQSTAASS

Data set [4] has as its target T1, Dual specificity tyrosine-phosphorylation-regulated kinase 2 (Homo sapiens) (UniProt Q92630).
T1 sequence (whole entry): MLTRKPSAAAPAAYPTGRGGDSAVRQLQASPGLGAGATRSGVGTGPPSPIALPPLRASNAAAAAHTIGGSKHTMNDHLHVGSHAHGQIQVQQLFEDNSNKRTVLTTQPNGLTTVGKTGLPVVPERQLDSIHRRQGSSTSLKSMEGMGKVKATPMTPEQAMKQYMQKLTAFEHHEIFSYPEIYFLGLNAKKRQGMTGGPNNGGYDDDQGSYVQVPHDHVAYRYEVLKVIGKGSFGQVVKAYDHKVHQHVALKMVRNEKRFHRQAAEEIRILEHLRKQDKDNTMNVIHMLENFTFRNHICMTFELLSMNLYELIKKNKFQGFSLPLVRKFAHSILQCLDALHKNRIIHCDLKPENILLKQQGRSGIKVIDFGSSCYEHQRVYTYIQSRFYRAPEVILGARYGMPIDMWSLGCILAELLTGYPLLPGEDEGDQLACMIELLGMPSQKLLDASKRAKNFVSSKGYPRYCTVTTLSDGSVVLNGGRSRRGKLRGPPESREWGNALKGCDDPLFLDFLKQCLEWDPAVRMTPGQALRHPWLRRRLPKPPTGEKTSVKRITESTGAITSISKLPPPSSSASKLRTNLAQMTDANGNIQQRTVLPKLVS
Nature of the data set: Inhibition of wild-type human full length DYRK2 (M1 to S528 residues) expressed in mammalian expression system assessed as remaining activity at 1 uM by Kinomescan method relative to control. In outline:
as §1

The target in data set [5] is T2, Dual specificity protein kinase CLK1 (Homo sapiens, UniProt P49759). The data set is described as follows: Inhibition of wild-type human full length CLK1 (M1 to I484 residues) expressed in bacterial expression system assessed as remaining activity at 1 uM by Kinomescan method relative to control. In outline: as §1
Target sequence in this assay (P49759 whole entry, looked up, the tested form may be a part): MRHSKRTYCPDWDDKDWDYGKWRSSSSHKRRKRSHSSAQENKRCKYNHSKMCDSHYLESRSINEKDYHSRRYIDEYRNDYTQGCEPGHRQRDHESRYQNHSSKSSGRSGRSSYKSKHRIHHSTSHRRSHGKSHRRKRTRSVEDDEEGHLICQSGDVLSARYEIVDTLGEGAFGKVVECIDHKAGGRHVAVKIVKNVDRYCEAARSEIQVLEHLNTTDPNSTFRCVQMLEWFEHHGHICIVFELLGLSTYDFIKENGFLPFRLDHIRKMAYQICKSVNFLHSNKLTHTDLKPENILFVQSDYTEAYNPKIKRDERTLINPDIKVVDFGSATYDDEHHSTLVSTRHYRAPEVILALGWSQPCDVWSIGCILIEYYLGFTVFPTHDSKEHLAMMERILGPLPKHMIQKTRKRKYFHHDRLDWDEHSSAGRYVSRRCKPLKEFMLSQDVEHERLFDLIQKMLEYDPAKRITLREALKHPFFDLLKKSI
The target in data set [6] is Cyclin-dependent kinase 2 (Homo sapiens) (UniProt P24941). Nature of the data set: Inhibition of wild-type human full length CDK2 (M1 to L298 residues) expressed in bacterial expression system assessed as remaining activity at 1 uM by Kinomescan method relative to control. In outline:
as §1

For data set [7], the target named is Glycogen synthase kinase-3 beta (Homo sapiens) (UniProt P49841). The data set is described as follows: Inhibition of wild-type human full length GSK3B (M1 to T433 residues) expressed in mammalian expression system assessed as remaining activity at 1 uM by Kinomescan method relative to control. In outline: as §1
Sequence of Glycogen synthase kinase-3 beta (Homo sapiens) (P49841 whole entry, looked up, the tested form may be a part): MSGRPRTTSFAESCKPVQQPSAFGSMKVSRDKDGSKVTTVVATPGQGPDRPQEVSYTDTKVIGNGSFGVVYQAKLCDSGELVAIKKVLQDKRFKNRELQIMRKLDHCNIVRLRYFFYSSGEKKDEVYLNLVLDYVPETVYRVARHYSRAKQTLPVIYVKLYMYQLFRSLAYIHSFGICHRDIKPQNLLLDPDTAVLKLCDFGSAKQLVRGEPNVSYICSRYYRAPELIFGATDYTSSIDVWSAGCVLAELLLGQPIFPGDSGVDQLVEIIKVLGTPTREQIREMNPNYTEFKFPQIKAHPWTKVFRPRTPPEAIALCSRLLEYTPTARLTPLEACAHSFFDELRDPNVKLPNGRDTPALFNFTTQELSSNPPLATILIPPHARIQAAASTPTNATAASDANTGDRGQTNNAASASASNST
The target of data set [8] is T3, Serine/threonine-protein kinase haspin (Homo sapiens, UniProt Q8TF76).
T3 sequence (Q8TF76 whole entry): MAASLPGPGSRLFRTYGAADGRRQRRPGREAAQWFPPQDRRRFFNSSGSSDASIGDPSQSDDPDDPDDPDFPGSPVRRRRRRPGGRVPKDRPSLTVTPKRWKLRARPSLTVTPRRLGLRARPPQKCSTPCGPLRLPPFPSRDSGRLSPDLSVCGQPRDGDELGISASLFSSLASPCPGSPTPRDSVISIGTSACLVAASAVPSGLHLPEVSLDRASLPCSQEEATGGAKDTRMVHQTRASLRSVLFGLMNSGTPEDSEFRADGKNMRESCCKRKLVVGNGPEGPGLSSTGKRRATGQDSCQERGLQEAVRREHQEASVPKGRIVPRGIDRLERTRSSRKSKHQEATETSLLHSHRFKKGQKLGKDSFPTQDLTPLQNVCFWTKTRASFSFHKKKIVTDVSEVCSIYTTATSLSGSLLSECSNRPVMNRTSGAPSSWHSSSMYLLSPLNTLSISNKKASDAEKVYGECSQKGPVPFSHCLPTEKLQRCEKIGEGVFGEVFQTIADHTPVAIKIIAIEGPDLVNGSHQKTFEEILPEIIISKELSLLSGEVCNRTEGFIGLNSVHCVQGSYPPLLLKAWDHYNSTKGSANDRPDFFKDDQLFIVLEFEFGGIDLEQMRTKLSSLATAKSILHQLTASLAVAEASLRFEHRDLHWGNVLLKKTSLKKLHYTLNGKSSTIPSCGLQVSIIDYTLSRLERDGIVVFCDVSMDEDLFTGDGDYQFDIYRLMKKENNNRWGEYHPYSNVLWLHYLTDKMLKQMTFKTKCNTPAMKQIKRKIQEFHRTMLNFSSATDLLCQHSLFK
Nature of the data set: Binding affinity to wild-type human partial length HASPIN (I452 to K798 residues) expressed in mammalian expression system measured after 1 hr by competitive binding assay.

The target in data set [9] is Dual specificity protein kinase CLK4 (Homo sapiens, UniProt Q9HAZ1). The data set is described as follows: Binding affinity to wild-type human partial length CLK4 (R135 to K481 residues) expressed in bacterial expression system measured after 1 hr by competitive binding assay.
Sequence of Dual specificity protein kinase CLK4 (Q9HAZ1 whole entry, the tested form may be a part): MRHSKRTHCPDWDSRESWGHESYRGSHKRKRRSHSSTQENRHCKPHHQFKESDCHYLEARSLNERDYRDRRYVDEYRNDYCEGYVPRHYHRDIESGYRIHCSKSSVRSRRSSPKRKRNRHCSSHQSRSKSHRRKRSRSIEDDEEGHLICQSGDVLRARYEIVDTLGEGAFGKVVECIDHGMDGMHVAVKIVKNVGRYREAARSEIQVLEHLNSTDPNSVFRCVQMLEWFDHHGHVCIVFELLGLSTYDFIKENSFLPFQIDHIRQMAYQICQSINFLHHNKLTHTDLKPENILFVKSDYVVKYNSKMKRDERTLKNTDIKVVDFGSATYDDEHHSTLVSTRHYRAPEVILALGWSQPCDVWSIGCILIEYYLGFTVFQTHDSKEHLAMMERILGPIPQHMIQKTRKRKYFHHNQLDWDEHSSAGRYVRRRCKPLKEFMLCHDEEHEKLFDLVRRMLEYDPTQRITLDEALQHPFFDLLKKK
Data set [10] concerns the target T2, Dual specificity protein kinase CLK1. Nature of the data set: Binding affinity to wild-type human full length CLK1 (M1 to I484 residues) expressed in bacterial expression system measured after 1 hr by competitive binding assay.
Target sequence in this assay (P49759 whole entry, the tested form may be a part): as the sequence (P49759 whole entry, looked up, the tested form may be a part) above
Data set [11] concerns the target Homeodomain-interacting protein kinase 2 (Homo sapiens, UniProt Q9H2X6). Nature of the data set: Binding affinity to wild-type human partial length HIPK2 (M153 to S564 residues) expressed in mammalian expression system measured after 1 hr by competitive binding assay.
The target of data set [12] is MAP kinase-interacting serine/threonine-protein kinase 2 (Homo sapiens, UniProt Q9HBH9). Nature of the data set: Binding affinity to wild-type human partial length MKNK2 (G63 to S388 residues) expressed in mammalian expression system measured after 1 hr by competitive binding assay.
Sequence of MAP kinase-interacting serine/threonine-protein kinase 2 (Q9HBH9 whole entry, the tested form may be a part): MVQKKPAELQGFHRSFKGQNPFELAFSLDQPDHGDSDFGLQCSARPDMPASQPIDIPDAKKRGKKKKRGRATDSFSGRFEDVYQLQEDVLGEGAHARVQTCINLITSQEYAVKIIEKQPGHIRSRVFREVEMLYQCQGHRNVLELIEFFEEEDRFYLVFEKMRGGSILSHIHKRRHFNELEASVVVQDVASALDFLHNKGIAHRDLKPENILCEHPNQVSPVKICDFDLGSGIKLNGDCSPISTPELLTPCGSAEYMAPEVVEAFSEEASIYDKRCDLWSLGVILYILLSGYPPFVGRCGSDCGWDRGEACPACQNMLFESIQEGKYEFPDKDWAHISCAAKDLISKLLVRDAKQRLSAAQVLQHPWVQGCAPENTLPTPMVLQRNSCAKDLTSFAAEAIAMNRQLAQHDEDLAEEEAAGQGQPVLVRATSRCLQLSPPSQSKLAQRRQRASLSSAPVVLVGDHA
Data set [13] deals with Calcium/calmodulin-dependent protein kinase type 1B (Homo sapiens, UniProt Q6P2M8). The data set is described as follows: Binding affinity to wild-type human partial length CAMK1B (W9 to A311 residues) expressed in mammalian expression system measured after 1 hr by competitive binding assay.
Sequence of Calcium/calmodulin-dependent protein kinase type 1B (Q6P2M8 whole entry, the tested form may be a part): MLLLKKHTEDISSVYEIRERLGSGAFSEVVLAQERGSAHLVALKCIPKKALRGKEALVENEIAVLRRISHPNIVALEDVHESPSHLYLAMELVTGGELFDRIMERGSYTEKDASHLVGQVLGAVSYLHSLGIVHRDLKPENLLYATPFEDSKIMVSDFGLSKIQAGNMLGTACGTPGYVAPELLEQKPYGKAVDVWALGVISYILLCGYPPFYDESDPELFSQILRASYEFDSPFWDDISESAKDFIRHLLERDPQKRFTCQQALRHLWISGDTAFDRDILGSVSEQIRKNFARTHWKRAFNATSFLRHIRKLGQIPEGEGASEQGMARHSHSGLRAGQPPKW
Data set [14] has as its target Serine/threonine-protein kinase WNK2 (Homo sapiens, UniProt Q9Y3S1). Nature of the data set: Binding affinity to wild-type human partial length WNK2 (V47 to D482 residues) expressed in mammalian expression system measured after 1 hr by competitive binding assay.
Data set [15] is described as follows: AUClast in Sprague-Dawley rat at 1 mg/kg, iv. Type of data set: ADME, organism-based. On the set-up: route intravenous, time 0 - last, dose 1 mg/kg. The settings on record: in vivo. The method, boiled down: (§2)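 Single intravenous dose of 1 mg/kg given to fed Sprague–Dawley rats (n = 3); plasma and brain samples collected for pharmacokinetic parameters, with total brain:plasma ratio computed.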

Data set [16] is described as follows: AUC infinity in Sprague-Dawley rat at 1 mg/kg, iv. Type of data set: ADME, organism-based. Also noted: time infinity, route intravenous, dose 1 mg/kg. As to conditions: in vivo. The method, boiled down: as §2
The nature of data set [17]: MRT in Sprague-Dawley rat at 1 mg/kg, iv. The format is ADME, organism-based. The settings on record: in vivo. In outline: as §2
Data set [18] can be described thus: Initial plasma concentration in Sprague-Dawley rat at 1 mg/kg, iv. The settings on record: in vivo. Type of data set: ADME, organism-based. In outline: as §2
A short description of data set [19]: Toxicity in Sprague-Dawley rat assessed as adverse effect at 1 mg/kg, iv. The format is organism-based. The settings on record: in vivo. The method, boiled down:
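Fed Sprague–Dawley rats (n = 3) received one 1 mg/kg iv dose; adverse effects were recorded during the pharmacokinetic study.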

Sequence of Homeodomain-interacting protein kinase 2 (Q9H2X6 whole entry, the tested form may be a part): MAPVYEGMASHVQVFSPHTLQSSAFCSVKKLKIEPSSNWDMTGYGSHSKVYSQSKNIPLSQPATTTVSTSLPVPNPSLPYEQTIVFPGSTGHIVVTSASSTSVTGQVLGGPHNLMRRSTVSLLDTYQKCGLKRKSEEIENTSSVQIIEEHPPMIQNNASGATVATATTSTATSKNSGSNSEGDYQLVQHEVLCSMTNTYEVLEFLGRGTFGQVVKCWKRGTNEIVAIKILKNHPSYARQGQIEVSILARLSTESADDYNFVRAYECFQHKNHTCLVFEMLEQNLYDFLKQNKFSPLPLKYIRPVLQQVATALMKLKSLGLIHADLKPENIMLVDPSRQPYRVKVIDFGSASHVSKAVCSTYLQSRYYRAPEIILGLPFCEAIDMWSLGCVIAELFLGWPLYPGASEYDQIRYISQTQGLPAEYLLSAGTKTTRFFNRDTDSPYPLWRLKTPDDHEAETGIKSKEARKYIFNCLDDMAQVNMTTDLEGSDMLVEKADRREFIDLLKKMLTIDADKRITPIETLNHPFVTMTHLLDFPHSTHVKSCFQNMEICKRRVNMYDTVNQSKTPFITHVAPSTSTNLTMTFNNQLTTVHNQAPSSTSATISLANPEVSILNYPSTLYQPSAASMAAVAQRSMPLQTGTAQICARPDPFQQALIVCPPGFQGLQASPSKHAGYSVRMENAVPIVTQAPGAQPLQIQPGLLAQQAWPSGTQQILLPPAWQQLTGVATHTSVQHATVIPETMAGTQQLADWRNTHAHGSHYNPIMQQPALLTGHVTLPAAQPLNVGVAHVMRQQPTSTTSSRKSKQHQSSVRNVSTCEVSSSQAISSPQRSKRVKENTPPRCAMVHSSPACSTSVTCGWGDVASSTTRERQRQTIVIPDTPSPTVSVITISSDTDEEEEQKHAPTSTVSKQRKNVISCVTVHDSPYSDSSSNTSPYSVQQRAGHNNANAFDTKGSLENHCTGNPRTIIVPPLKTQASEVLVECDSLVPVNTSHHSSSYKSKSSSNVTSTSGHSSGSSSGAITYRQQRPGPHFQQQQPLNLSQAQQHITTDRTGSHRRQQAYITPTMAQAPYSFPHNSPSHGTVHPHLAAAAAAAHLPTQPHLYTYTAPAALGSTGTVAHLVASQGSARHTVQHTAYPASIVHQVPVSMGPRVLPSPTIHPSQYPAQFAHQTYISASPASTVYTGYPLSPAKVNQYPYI

Take `CN(C)c1nccc(-c2cnn3ncccc23)n1`: the results for the microsomal CLint in data set [1] and in data set [2] were 242 µL/min/mg and 231 µL/min/mg, respectively. For the same compound, the Activity in [3] is 2.7%; in data set [4], 19%; in data set [5] it was 7.1%; in data set [6] it was 100%; in data set [7] it was 94%; in [19] it was “Non-Toxic”. In addition, the pKd (as a rule, the negative decadic logarithm of the Kd, by convention in mol/L) in [8] was 7.82; in [9], 7.21; in data set [10], 7.15; in [11], 5.92; in [12], 5.74; in [13], 5.00. Moreover, the pKd in [14] is 5.00. The AUClast in data set [15] was found to be 275.3 ng·h/mL. The AUC – broadly, the area under the concentration-time curve, a measure of exposure – in data set [16] is 276.4 ng·h/mL. The MRT (as a rule, the average time that molecules of a dose stay in the body) in data set [17] was 12 min. In [18], this compound had a C0 of 1331.5 ng/mL.
